Source: ChEMBL document CHEMBL3297713, “Discovery, optimization, and biological evaluation of 5-(2-(trifluoromethyl)phenyl)indazoles as a novel class of transient receptor potential A1 (TRPA1) antagonists” (J Med Chem, 2014)

How the values were obtained:
[1] = target: Transient receptor potential cation channel subfamily A member 1 (Homo sapiens, UniProt O75762); assay: Antagonist activity at human TRPA1 expressed in CHO-TREX cells assessed as inhibition of cinnamaldehyde-induced calcium flux incubated 10 mins prior to cinnamaldehyde addition by FLIPR assay relative to control; format: cell-based
Chain of Transient receptor potential cation channel subfamily A member 1 (Homo sapiens, UniProt O75762) (O75762 whole entry): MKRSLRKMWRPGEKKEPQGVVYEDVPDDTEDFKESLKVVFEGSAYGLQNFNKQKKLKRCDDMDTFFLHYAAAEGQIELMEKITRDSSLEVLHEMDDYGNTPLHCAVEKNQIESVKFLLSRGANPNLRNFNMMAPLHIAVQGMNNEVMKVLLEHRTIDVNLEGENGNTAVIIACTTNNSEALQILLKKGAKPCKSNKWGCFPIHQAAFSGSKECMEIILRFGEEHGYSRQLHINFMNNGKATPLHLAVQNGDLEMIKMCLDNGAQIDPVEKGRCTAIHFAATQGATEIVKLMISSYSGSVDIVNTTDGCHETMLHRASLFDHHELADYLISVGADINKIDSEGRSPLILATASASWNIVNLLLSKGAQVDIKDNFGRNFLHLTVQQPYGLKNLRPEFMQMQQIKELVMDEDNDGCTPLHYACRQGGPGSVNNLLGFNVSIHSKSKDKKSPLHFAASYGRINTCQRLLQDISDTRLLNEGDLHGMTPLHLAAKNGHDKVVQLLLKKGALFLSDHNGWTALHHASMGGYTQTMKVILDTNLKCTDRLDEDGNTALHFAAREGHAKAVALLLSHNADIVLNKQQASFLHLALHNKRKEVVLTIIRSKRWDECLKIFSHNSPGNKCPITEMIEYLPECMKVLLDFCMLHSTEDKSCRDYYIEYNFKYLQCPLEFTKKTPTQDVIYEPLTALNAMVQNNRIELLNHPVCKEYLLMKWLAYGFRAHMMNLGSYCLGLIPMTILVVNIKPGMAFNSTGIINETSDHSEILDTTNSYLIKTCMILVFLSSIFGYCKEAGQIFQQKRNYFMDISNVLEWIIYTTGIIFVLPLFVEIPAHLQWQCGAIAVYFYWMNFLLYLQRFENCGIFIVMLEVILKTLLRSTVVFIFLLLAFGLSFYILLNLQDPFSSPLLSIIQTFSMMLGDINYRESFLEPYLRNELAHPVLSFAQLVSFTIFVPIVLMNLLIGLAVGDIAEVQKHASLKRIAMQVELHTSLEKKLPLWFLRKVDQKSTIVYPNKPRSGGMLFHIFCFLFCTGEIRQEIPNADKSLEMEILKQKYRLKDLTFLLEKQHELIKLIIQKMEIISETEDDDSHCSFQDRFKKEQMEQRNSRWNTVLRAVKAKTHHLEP
Summary of the method: (§1)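 TRPA1-expressing CHO-TREX cells, channel expression induced with tetracycline (0.5 µg/mL human, 1 µg/mL mouse or rat). Cells loaded with Fluo4-AM for 90 min at room temperature, washed, then test agent added in HBSS/20 mM HEPES/2.5 mM probenecid/0.1% BSA. Agonist added 10 min later at EC80: human cinnamaldehyde 30 µM, AITC 2.5 µM, dibenzoxazepine-carboxamide 5 nM; rat and mouse cinnamaldehyde 40 µM. FLIPR calcium flux; mean of triplicates fitted to sigmoidal dose-response curves.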

CHO-K1 [2] = assay: Selectivity ratio of IC50 for human TRPV3 expressed in CHOK1 cells to IC50 for human TRPA1 expressed in CHO-TREX cells; format: cell-based
Summary of the method: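 Calcium influx was measured by FLIPR in Fluo4-AM-loaded cells: hTRPV3 CHO-K1 challenged with 40 µM 2-APB, and hTRPA1 CHO-TREX (0.5 µg/mL tetracycline) challenged with 30 µM cinnamaldehyde, 2.5 µM AITC or 5 nM dibenzoxazepine carboxamide, all at EC80. Compounds were added 10 min ahead of agonist in HEPES-buffered HBSS with probenecid. Sigmoidal curves were fitted to triplicate means.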

CHO-K1 [3] = assay: Selectivity ratio of IC50 for human TRPM8 expressed in CHOK1 cells to IC50 for human TRPA1 expressed in CHO-TREX cells; format: cell-based
Summary of the method: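 FLIPR calcium-flux antagonist assays with Fluo4-AM loading (90 min, room temperature) in HBSS/20 mM HEPES/2.5 mM probenecid/0.1% BSA. Compound added 10 min before agonist at EC80: 40 µM menthol for CHO-K1 hTRPM8; for tetracycline-induced (0.5 µg/mL) CHO-TREX hTRPA1, 30 µM cinnamaldehyde, 2.5 µM AITC or 5 nM dibenzoxazepine carboxamide. Response is maximum minus minimum. IC50s come from sigmoidal fits of triplicate means.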

[4] = target: Transient receptor potential cation channel subfamily A member 1 (Mus musculus) (UniProt Q8BLA8); assay: (§2) Antagonist activity at mouse TRPA1 expressed in CHO-TREX cells assessed as inhibition of cinnamaldehyde-induced calcium flux incubated 10 mins prior to cinnamaldehyde addition by FLIPR assay relative to control; format: cell-based; parameters: concentration or dose not given beside the values; summary of the method: as §1
Chain of Transient receptor potential cation channel subfamily A member 1 (Mus musculus) (Q8BLA8 whole entry): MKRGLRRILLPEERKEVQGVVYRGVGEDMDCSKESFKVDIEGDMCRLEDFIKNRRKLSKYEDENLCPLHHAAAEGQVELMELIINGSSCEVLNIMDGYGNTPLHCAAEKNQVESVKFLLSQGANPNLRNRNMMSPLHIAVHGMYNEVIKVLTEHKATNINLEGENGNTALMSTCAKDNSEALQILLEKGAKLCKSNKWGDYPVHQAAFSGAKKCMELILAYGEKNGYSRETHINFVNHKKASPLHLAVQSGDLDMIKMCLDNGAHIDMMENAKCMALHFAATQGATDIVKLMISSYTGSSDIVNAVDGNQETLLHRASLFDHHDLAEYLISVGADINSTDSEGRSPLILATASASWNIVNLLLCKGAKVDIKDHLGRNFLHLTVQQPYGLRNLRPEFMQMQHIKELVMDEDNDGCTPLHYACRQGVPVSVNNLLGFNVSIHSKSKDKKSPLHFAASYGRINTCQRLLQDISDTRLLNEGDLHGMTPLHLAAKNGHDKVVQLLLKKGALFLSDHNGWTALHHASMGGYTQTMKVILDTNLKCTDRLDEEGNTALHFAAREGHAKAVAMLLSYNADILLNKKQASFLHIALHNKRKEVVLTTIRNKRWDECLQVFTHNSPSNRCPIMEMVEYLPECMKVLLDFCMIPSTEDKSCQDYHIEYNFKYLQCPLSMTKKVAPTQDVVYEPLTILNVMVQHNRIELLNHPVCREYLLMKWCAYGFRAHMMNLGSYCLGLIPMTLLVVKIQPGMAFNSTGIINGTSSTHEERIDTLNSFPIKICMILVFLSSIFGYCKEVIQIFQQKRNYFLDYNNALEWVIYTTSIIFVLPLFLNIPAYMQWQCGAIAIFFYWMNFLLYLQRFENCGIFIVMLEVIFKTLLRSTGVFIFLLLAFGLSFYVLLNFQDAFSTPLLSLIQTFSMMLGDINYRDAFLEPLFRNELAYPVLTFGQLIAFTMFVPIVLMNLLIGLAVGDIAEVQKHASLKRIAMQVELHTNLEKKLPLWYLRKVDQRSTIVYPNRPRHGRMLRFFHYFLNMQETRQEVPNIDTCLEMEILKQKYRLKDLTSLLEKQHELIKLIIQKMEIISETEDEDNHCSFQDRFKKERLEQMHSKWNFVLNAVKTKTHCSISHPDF

[5] = target: Transient receptor potential cation channel subfamily A member 1 (Mus musculus, UniProt Q8BLA8); assay: as §2; format: cell-based; summary of the method: as §1
Chain of Transient receptor potential cation channel subfamily A member 1 (Mus musculus, UniProt Q8BLA8) (Q8BLA8 whole entry): as above

[6] = target: T1, Transient receptor potential cation channel subfamily V member 3 (Homo sapiens) (UniProt Q8NET8); assay: (§3) Antagonist activity at human TRPV3 expressed in CHOK1 cells assessed as inhibition of 2-APB-induced calcium flux incubated 10 mins prior to 2-APB addition by FLIPR assay relative to control; format: cell-based; parameters: concentration or dose not given beside the values; conditions: CHO-K1
T1 sequence (whole entry): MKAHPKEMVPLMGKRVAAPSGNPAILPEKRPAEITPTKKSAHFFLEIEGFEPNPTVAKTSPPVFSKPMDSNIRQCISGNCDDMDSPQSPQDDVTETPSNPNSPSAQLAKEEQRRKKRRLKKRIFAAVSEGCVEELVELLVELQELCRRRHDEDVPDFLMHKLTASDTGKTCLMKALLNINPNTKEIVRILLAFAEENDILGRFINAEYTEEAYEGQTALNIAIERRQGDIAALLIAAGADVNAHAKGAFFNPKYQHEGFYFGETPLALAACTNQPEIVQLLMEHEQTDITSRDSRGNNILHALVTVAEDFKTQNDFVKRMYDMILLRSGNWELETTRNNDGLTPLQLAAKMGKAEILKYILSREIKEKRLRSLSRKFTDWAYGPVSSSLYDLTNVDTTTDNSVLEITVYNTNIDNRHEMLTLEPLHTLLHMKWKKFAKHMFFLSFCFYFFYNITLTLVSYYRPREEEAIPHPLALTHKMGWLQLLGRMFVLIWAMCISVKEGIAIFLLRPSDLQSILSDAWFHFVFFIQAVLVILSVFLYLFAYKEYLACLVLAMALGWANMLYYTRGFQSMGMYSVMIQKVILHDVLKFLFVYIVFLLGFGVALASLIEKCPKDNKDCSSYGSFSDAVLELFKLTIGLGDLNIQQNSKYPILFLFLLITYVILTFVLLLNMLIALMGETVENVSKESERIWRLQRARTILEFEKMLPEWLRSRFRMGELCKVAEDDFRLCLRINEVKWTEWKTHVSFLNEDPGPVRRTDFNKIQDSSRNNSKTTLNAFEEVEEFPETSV

[7] = target: T2, Transient receptor potential cation channel subfamily V member 3 (Homo sapiens, UniProt Q8NET8); assay: as §3; format: cell-based, CHO-K1
T2 sequence (Q8NET8 whole entry): T1 sequence (whole entry)

[8] = target: Transient receptor potential cation channel subfamily V member 1 (Homo sapiens, UniProt Q8NER1); assay: Antagonist activity at human TRPV1 expressed in CHOK1 cells assessed as inhibition of capsaicin-induced calcium flux incubated 10 mins prior to capsaicin addition by FLIPR assay relative to control; format: cell-based, CHO-K1
Chain of Transient receptor potential cation channel subfamily V member 1 (Q8NER1 whole entry): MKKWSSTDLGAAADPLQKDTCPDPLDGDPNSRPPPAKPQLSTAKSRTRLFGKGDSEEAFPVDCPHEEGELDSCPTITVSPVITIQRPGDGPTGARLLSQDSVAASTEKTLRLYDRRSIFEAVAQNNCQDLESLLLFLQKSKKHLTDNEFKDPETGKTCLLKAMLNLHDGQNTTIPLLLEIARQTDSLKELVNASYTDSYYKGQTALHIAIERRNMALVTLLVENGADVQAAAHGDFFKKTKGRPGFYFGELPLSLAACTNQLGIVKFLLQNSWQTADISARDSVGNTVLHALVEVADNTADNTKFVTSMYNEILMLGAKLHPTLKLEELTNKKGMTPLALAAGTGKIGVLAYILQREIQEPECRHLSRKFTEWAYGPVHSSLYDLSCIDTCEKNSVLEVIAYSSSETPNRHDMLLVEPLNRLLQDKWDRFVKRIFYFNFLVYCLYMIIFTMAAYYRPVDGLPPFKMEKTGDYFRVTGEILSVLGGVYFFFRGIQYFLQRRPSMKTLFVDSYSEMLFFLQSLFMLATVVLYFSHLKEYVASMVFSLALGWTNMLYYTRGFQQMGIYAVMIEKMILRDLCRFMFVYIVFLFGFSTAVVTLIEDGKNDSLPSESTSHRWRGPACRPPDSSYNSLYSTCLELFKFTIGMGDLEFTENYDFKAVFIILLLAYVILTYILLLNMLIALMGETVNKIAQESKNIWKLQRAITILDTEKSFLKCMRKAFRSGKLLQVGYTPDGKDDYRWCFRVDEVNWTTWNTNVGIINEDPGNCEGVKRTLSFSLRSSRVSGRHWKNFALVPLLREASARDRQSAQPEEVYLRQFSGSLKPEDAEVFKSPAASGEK

[9] = target: Transient receptor potential cation channel subfamily A member 1 (Rattus norvegicus) (UniProt Q6RI86); assay: (§4) Antagonist activity at rat TRPA1 expressed in CHO-TREX cells assessed as inhibition of cinnamaldehyde-induced calcium flux incubated 10 mins prior to cinnamaldehyde addition by FLIPR assay relative to control; format: cell-based; parameters: concentration or dose not given beside the values; summary of the method: as §1
Chain of Transient receptor potential cation channel subfamily A member 1 (Rattus norvegicus) (Q6RI86 whole entry): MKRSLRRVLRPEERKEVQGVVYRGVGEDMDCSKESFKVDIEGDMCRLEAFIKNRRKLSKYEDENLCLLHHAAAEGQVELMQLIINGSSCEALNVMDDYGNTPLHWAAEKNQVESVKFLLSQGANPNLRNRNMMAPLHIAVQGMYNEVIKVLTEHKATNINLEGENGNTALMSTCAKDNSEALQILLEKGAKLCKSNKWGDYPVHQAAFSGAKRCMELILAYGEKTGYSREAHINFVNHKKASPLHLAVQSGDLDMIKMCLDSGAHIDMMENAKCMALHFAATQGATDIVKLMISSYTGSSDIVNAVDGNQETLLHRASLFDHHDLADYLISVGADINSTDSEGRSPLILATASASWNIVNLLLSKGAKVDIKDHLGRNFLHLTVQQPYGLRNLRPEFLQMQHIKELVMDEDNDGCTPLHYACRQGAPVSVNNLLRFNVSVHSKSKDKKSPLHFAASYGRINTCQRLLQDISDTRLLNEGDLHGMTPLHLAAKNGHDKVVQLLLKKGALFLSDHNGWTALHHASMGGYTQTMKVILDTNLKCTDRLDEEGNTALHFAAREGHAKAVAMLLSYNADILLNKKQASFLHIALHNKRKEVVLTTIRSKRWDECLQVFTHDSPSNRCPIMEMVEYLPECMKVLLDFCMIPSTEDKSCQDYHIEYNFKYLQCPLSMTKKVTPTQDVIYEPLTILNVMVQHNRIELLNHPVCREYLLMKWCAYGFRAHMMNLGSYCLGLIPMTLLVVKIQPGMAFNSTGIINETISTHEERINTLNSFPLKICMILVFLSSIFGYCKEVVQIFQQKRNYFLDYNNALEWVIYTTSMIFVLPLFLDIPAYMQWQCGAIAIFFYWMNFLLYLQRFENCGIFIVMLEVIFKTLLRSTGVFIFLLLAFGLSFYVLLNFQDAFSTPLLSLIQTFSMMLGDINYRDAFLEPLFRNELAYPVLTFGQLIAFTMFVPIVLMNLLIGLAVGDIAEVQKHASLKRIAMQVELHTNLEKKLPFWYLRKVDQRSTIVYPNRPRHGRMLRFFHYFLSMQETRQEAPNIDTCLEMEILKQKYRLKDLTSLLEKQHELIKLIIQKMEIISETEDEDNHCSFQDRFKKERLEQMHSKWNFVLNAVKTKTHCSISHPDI

[10] = target: Transient receptor potential cation channel subfamily A member 1 (Rattus norvegicus, UniProt Q6RI86); assay: as §4; format: cell-based; summary of the method: as §1
Chain of Transient receptor potential cation channel subfamily A member 1 (Rattus norvegicus, UniProt Q6RI86) (Q6RI86 whole entry): as above

[11] = target: Transient receptor potential cation channel subfamily M member 8 (Homo sapiens, UniProt Q7Z2W7); assay: Antagonist activity at human TRPM8 expressed in CHOK1 cells assessed as inhibition of menthol-induced calcium flux incubated 10 mins prior to menthol addition by FLIPR assay relative to control; format: cell-based, CHO-K1
CHO-K1 [12] = assay: Selectivity ratio of IC50 for human TRPV1 expressed in CHOK1 cells to IC50 for human TRPA1 expressed in CHO-TREX cells; format: cell-based
Summary of the method: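 Stable hTRPV1 CHO-K1 and tetracycline-induced (0.5 µg/mL) hTRPA1 CHO-TREX cells were loaded with Fluo4-AM for 90 min at room temperature and read on FLIPR. Antagonist preincubation was 10 min before EC80 agonist: capsaicin 40 nM (TRPV1); cinnamaldehyde 30 µM, AITC 2.5 µM or dibenzoxazepine carboxamide 5 nM (TRPA1). Buffer contained probenecid and BSA. IC50s were fitted from triplicate means of max−min calcium signal.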

Cc1cc(-c2ccccc2C(F)(F)F)cc2cn[nH]c12
IC50 [1]: 6720 nM | inhibition [1]: 98%

Fc1ccccc1-c1ccc2[nH]ncc2c1
IC50 [1]: 3950 nM | inhibition [1]: 68%

N#Cc1cc2[nH]ncc2cc1-c1ccccc1C(F)(F)F
IC50 [1]: 129 nM | inhibition [1]: 100%

FC(F)(F)Oc1cc2[nH]ncc2cc1-c1ccccc1C(F)(F)F
Ratio IC50 (CHO-K1 [2]): > 100 | Ratio IC50 (CHO-K1 [3]): > 100 | inhibition [4]: 100% | IC50 [5]: 254 nM | inhibition [6]: 22% | IC50 [7]: > 30000 nM | IC50 [8]: 11500 nM | inhibition ([8]; CHO-K1): 78% | inhibition [9]: 100% | IC50 [10]: 627 nM | IC50 [11]: 6400 nM | inhibition ([11]; CHO-K1): 100% | IC50 [1]: 36 nM | inhibition [1]: 99% | Ratio IC50 (CHO-K1 [12]): > 100

CCc1ccccc1-c1ccc2[nH]ncc2c1
IC50 [1]: 584 nM | inhibition [1]: 96%

FC(F)(F)Oc1ccccc1-c1ccc2[nH]ncc2c1
IC50 [1]: 3430 nM | inhibition [1]: 97%

FC(F)c1cc2[nH]ncc2cc1-c1ccccc1C(F)(F)F
IC50 [1]: 103 nM | inhibition [1]: 100%

Fc1cccc(-c2ccc3[nH]ncc3c2)c1C(F)(F)F
IC50 [1]: 8900 nM | inhibition [1]: 97%

Clc1ccccc1-c1ccc2[nH]ncc2c1
IC50 [1]: 1230 nM | inhibition [1]: 91%

Cc1n[nH]c2ccc(-c3ccccc3C(F)(F)F)cc12
IC50 [1]: 3090 nM | inhibition [1]: 83%

Fc1cccc(C(F)(F)F)c1-c1ccc2[nH]ncc2c1
IC50 [1]: 1230 nM | inhibition [1]: 95%

Fc1cc2[nH]ncc2cc1-c1ccccc1C(F)(F)F
IC50 [1]: 48 nM | inhibition [1]: 98%

FC(F)c1ccccc1-c1ccc2[nH]ncc2c1
IC50 [1]: 2200 nM | inhibition [1]: 93%

c1ccc(-c2ccc3[nH]ncc3c2)cc1
IC50 [1]: > 30000 nM

CNC(=O)c1cc2[nH]ncc2cc1-c1ccccc1C(F)(F)F
IC50 [1]: > 30000 nM

Cc1ccccc1-c1ccc2[nH]ncc2c1
IC50 [1]: 7810 nM | inhibition [1]: 78%

FC(F)(F)c1ccccc1-c1cc2cn[nH]c2cc1C1CC1
IC50 [1]: 61 nM | inhibition [1]: 99%
